Experimental data: the RNAGym collection of RNA variant scans (doi:10.1002/anie.201605470)

B1: Osa-1-4 twister ribozyme (parent)
chain: CCGCCUAACACUGCCAAUGCCGGUCCCAAGCCCGGAUAAAAGUGGAGGGGGCGG

Variants of: B1
Assay: self-cleavage, relative activity (ratio to wild type); higher = more cleavage; co-transcriptional
Method in brief: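 A DNA template encoding a 54-nucleotide twister ribozyme from Oryza sativa was made so that each of the 48 positions downstream of the cleavage site carried 97 % wild-type base and 1 % of each other base. Transcription in vitro ran for 2 h at 37 °C, during which the ribozyme could cleave itself. Reverse transcription used a template-switching oligonucleotide, and the products were PCR-amplified and deep-sequenced. Each read was scored as cleaved or uncleaved by whether upstream sequence was present, and relative activity is the fraction cleaved normalised to wild type.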

Point of comparison: CCGCCUAACACUGCCAAUGCCGGUCCCAAGCUCGGAUAGAAGUGGAGGGGGCGG, self-cleavage 0.1. Against it:
- CCGCCUAACACUGCCAAUGCCGGUCACAAGCCCGGAUAGAAGUGGAGGGGGCGG — lower, 0.06
- CCGCCUAACACUGCCAAUGCCGGUCGCAAGCCCGGAUAGAAGUGGAGGGGGCGG — higher, 0.25
- CCGCCUAACACUGCCAAUGCCGGUCUCAAGCCCGGAUAGAAGUGGAGGGGGCGG — higher, 0.55
- CCGCCUAACACUGCCAAUGCCGGUCCCAAGGCCGGAUAGAAGUGGAGGGGGCGG — the same, 0.1
- CCGCCUAACACUGCCAAUGCCGGUCCCAAGUCCGGAUAGAAGUGGAGGGGGCGG — higher, 0.56
- CCGCCUAACACUGCCAAUGCCGGUCCCAAGACCGGAUAGAAGUGGAGGGGGCGG — lower, 0.03
- CCGCCUAACACUGCCAAUGGCGGUCCCAAGCCCGGAUAGAAGUGGAGGGGGCGG — higher, 0.13
- CCGCCUAACACUGCCAAUGACGGUCCCAAGCCCGGAUAGAAGUGGAGGGGGCGG — higher, 0.91
- CCGCCUAACACUGCCAAUGUCGGUCCCAAGCCCGGAUAGAAGUGGAGGGGGCGG — higher, 0.96
- CCGCCUAACACUGCCAAUGCCGGUCCCAAGCCCAGAUAGAAGUGGAGGGGGCGG — higher, 0.8
- CCGCCUAACACUGCCAAUGCCGGUGCCAAGCCCGGAUAGAAGUGGAGGGGGCGG — lower, 0.07
- CCGCCUAACACUGCCAAUGCCGGUUCCAAGCCCGGAUAGAAGUGGAGGGGGCGG — higher, 0.53
- CCGCCUAACACUGCCAAUGCCGGUACCAAGCCCGGAUAGAAGUGGAGGGGGCGG — lower, 0.07
- CCGCCUAACACUCCCAAUGCCGGUCCCAAGCCCGGAUAGAAGUGGAGGGGGCGG — lower, 0.03
- CCGCCUAACACUACCAAUGCCGGUCCCAAGCCCGGAUAGAAGUGGAGGGGGCGG — lower, 0.07
- CCGCCUAACACUUCCAAUGCCGGUCCCAAGCCCGGAUAGAAGUGGAGGGGGCGG — lower, 0.03
- CCGCCUAACACUGCCAAUGCCGGUCCCAAUCCCGGAUAGAAGUGGAGGGGGCGG — lower, 0.04
- CCGCCUAACACUGCCAAUGCCGGUCCCAAACCCGGAUAGAAGUGGAGGGGGCGG — lower, 0.05
- CCGCCUAACACUGCCAAUGCCGGUCCCAACCCCGGAUAGAAGUGGAGGGGGCGG — lower, 0.05
- CCGCCUAACACUGCAAAUGCCGGUCCCAAGCCCGGAUAGAAGUGGAGGGGGCGG — higher, 0.41
- CCGCCUAACACUGCGAAUGCCGGUCCCAAGCCCGGAUAGAAGUGGAGGGGGCGG — higher, 0.31
- CCGCCUAACACUGCUAAUGCCGGUCCCAAGCCCGGAUAGAAGUGGAGGGGGCGG — higher, 0.21
- CCGCCUAACACUGCCAAUUCCGGUCCCAAGCCCGGAUAGAAGUGGAGGGGGCGG — higher, 0.26
- CCGCCUAACACUGCCAAUCCCGGUCCCAAGCCCGGAUAGAAGUGGAGGGGGCGG — higher, 0.31
- CCGCCUAACACUGCCAAUACCGGUCCCAAGCCCGGAUAGAAGUGGAGGGGGCGG — higher, 0.7
- CCGCCUAACACUGCCAAUGCCUGUCCCAAGCCCGGAUAGAAGUGGAGGGGGCGG — higher, 0.26
- CCGCCUAACACUGCCAAUGCCCGUCCCAAGCCCGGAUAGAAGUGGAGGGGGCGG — lower, 0.08
- CCGCCUAACACUGCCAAUGCCAGUCCCAAGCCCGGAUAGAAGUGGAGGGGGCGG — higher, 0.95
- CCGCCUAACACUGCCAAUGCGGGUCCCAAGCCCGGAUAGAAGUGGAGGGGGCGG — lower, 0.08
- CCGCCUAACACUGCCAAUGCAGGUCCCAAGCCCGGAUAGAAGUGGAGGGGGCGG — higher, 0.55
- CCGCCUAACACUGCCAAUGCUGGUCCCAAGCCCGGAUAGAAGUGGAGGGGGCGG — higher, 1.01
- CCGCCUAACACUGCCAAUGCCGUUCCCAAGCCCGGAUAGAAGUGGAGGGGGCGG — lower, 0.07
- CCGCCUAACACUGCCAAUGCCGAUCCCAAGCCCGGAUAGAAGUGGAGGGGGCGG — higher, 0.2
- CCGCCUAACACUGCCAAUGCCGCUCCCAAGCCCGGAUAGAAGUGGAGGGGGCGG — lower, 0.07
- CCGCCUAACACUGCCAAUGCCGGUCCCAAGCCAGGAUAGAAGUGGAGGGGGCGG — lower, 0.08
- CCGCCUAACACUGCCAAUGCCGGUCCCAAGCCGGGAUAGAAGUGGAGGGGGCGG — lower, 0.07
- CCGCCUAACACUGCCAAUGCCGGUCCCAAGCCUGGAUAGAAGUGGAGGGGGCGG — higher, 0.63
- CCGCCUAACACUGCCAAUGCCGGUCCUAAGCCCGGAUAGAAGUGGAGGGGGCGG — higher, 0.11
- CCGCCUAACACUGCCAAUGCCGGUCCGAAGCCCGGAUAGAAGUGGAGGGGGCGG — lower, 0.07
- CCGCCUAACACUGCCAAUGCCGGUCCAAAGCCCGGAUAGAAGUGGAGGGGGCGG — lower, 0.09
- CCGCCUAACACUGCCAAUGCCGGUCCCAAGCCCGGAUAGAAGUGGAGGGGGUGG — higher, 1.04
- CCGCCUAACACUGCCAAUGCCGGUCCCAAGCCCGGAUAGAAGUGGAGGGGGGGG — higher, 0.98
- CCGCCUAACACUGCCAAUGCCGGUCCCAAGCCCGGAUAGAAGUGGAGGGGGAGG — higher, 0.97
- CCGCCUAACACUGCCAAUGCCGGUCCCAAGCACGGAUAGAAGUGGAGGGGGCGG — lower, 0.08
- CCGCCUAACACUGCCAAUGCCGGUCCCAAGCGCGGAUAGAAGUGGAGGGGGCGG — higher, 0.14
- CCGCCUAACACUGGCAAUGCCGGUCCCAAGCCCGGAUAGAAGUGGAGGGGGCGG — higher, 0.12
- CCGCCUAACACUGUCAAUGCCGGUCCCAAGCCCGGAUAGAAGUGGAGGGGGCGG — higher, 0.11
- CCGCCUAACACUGACAAUGCCGGUCCCAAGCCCGGAUAGAAGUGGAGGGGGCGG — lower, 0.08
